According to ChEMBL document CHEMBL4229335 (Eur J Med Chem, 2018):

Experiments:
Bel-7402 = experiment: Antiproliferative activity against human Bel7402 cells after 72 hrs by MTT assay; assay type: functional, cell-based; details: Bel-7402, 72 h
In short: (§1)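 MTT assay with 72 h exposure to graded concentrations in triplicate. MTT solution then DMSO were added, followed by 10 min at room temperature, with absorbance read at 490 nm. IC50 is reported as the mean of three independent experiments. 5-FU served as positive control.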

L02 = experiment: Antiproliferative activity against human LO2 cells after 72 hrs by MTT assay; assay type: cell-based; details: L02, 72 h; in short: as §1
Bel7402/5-FU = experiment: Antiproliferative activity against human Bel7402/5-FU cells after 72 hrs by MTT assay; assay type: functional, cell-based; in short: as §1
[1] = Selectivity index, ratio of IC50 for human LO2 cells to IC50 for human Bel7402 cells; assay type: toxicity; details: LO2 cells versus Bel7402 cells, read-out: Ratio IC50
In short: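 SI was calculated as IC50 in L-02 normal liver cells divided by IC50 in Bel-7402 cells, both from the 72 h MTT assay.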

PC-3 = experiment: Antiproliferative activity against human PC3 cells after 72 hrs by MTT assay; assay type: functional, cell-based; details: PC-3, 72 h; in short: as §1
HL-60 = experiment: Antiproliferative activity against human HL60 cells after 72 hrs by MTT assay; assay type: functional, cell-based; details: HL-60, 72 h; in short: as §1

For `O=C(O)CCCc1ccc(N(CCCl)CCCl)cc1` [CHLORAMBUCIL], the IC50 (Bel-7402) was greater than 100 µM, the IC50 (L02) was greater than 100 µM and the IC50 (Bel7402/5-FU) was greater than 100 µM.

In the case of `C=C1C(=O)[C@@]23C(=O)O[C@H]4CCC(C)(C)[C@H]5C(=O)OC[C@@]45[C@@H]2CC[C@@H]1[C@H]3OC(=O)c1ccc(N(CCCl)CCCl)cc1`, the selectivity ratio [1] is reported as 39.3, the IC50 (Bel-7402) is reported as 1.6 µM and the IC50 (PC-3) is reported as 7.03 µM. It also gave an IC50 (HL-60) of 5.57 µM, an IC50 (L02) of 62.8 µM and an IC50 (Bel7402/5-FU) of 2.9 µM.

`C=C1C(=O)[C@@]23C(=O)O[C@H]4CCC(C)(C)[C@H]5[C@H](O)OC[C@@]45[C@@H]2CC[C@@H]1[C@H]3O` showed a selectivity ratio [1] of 0.8, an IC50 (Bel-7402) of 32.1 µM and an IC50 (PC-3) of 30.6 µM. The IC50 (HL-60) was 28.1 µM, the IC50 (L02) was 27.1 µM and the IC50 (Bel7402/5-FU) was 44.3 µM.
